# In the library only some 1.1% were active in any assay of this set; here they are far more common.
# procasp7 counter: counter-screen: procaspase-7 (human) activation; P55210; activation, % at 8.5 µM; 330,000 tested, 0.093% active; recombinant procaspase-7, Ac-DEVD-pNA absorbance 405 nm; D23A/D198A/D206A triple mutant, cannot self-cleave; scale: DMSO 0, 5 µM enzyme 100;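 active means percent activation above the screen-wide mean plus 3 SD, cut at about 25% in these data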
#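 Assay system: Uncleavable procaspase-7 mutant enzyme | Input: 2 µM procaspase-7 mutant as dispensed | Timing: 1 h compound preincubation, 2 h substrate cleavage, 25 °C | Repeats: One well per compound | Control set: DMSO wells as 0%, DMSO with 5 µM added PC-7 as 100% | Technique: Epi-absorbance of released pNA at 405 nm, two timepoints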
# LYPLA1 counter: counter-screen for PME1 inhibitors: inhibitors of human LYPLA1. AID 2174. recombinant LYPLA1, FP-Rh probe fluorescence polarization. inhibition, % at 5.9 µM. 320,000 tested, 0.16% active;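 active means inhibition above the mean of all tested compounds plus 3 SD, set per campaign, cut at about 14% in these data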;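 further: inhibitors block serine hydrolase probe labeling of LYPLA1 so polarization falls; 0% = enzyme with DMSO and 100% = wells lacking LYPLA1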
# Target sequence (O75608 whole entry, looked up): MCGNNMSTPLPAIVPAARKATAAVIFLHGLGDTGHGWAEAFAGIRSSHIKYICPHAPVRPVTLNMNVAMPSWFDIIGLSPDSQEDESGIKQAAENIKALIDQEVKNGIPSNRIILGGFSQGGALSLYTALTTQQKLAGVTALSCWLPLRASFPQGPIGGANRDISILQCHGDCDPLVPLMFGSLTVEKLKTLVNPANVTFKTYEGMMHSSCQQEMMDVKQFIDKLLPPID
# procasp3 activ: procaspase-3 (human) activation. P42574. recombinant procaspase-3 D3A, Ac-DEVD-pNA absorbance 405 nm. activation, % at 8.5 µM. 330,000 tested, 0.11% active;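 active means activation above the mean of all tested compounds plus 3 SD, cut at about 21% in these data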;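 further: 0% = DMSO alone and 100% = DMSO wells spiked with extra 5 µM PC-3 D3A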
# Target sequence (P42574 whole entry D9A/D28A/D175A): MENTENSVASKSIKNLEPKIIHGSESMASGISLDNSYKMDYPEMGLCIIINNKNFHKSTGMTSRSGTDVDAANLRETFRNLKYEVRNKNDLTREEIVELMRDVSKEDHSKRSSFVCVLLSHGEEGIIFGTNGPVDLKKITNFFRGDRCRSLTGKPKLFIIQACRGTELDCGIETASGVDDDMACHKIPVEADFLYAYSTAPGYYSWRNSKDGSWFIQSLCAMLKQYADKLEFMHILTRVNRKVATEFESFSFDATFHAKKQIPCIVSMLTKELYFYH
#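 System: Procaspase-3 D3A mutant. Medium: Zinc-free 300 mM NaCl, 50 mM HEPES, 0.01% Triton X-100. Schedule: 1 h preincubation plus 2 h reaction at 25 °C. Measured by: 405 nm absorbance of p-nitroaniline, reads at 0 and 120 min. Read-out: percent activation relative to control range.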
# PREPL inhibitor: inhibits the human prolyl oligopeptidase-like enzyme | Q4J6C6 | recombinant PREPL, fluorescence polarization activity-based probe | inhibition, % at 5.96 µM | 320,000 tested, 0.68% active;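 further: 0% = enzyme with DMSO and 100% = wells lacking enzyme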
# LYPLA2 counter: LYPLA2 (human) inhibition in PME1 counter-screen; 320,000 tested, 0.38% active; recombinant LYPLA2, FP-Rh probe fluorescence polarization; inhibition, % at 5.9 µM; AID 2177;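 active means inhibition above the screen-wide mean plus 3 SD, limit set per campaign, cut at about 26% in these data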;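 further: 0% = LYPLA2 with DMSO and 100% = wells lacking LYPLA2 enzyme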
# Target sequence (O95372 whole entry, looked up): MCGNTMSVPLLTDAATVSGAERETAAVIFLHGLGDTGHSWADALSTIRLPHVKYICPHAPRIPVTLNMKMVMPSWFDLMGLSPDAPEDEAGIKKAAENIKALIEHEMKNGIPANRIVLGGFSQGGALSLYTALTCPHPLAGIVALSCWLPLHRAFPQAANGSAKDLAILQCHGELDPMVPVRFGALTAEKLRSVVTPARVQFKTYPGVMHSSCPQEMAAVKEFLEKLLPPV
# LYPLA1 confirm: LYPLA1 (human) inhibition, confirmation counter-screen. recombinant LYPLA1, FP-Rh probe fluorescence polarization. inhibition, % at 5.9 µM. 480 tested, 69% active. shares compounds with LYPLA1 counter;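 active means mean inhibition across replicates above the hit cutoff set in the primary screen, cut at about 15% in these data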;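 further: loss of FP-Rh probe labeling of LYPLA1 seen as lower polarization; 0% = LYPLA1 with DMSO and 100% = wells lacking LYPLA1 enzyme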
# LYPLA2 confirm: LYPLA2 (human) inhibition, confirmation counter-screen | AID 2232 | shares compounds with LYPLA2 counter | inhibition, % at 5.9 µM | recombinant LYPLA2, FP-Rh probe fluorescence polarization | 1,100 tested, 72% active;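 active means mean inhibition across replicates above the hit cutoff set in the primary screen, cut at about 26% in these data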;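 further: blocked labeling of the enzyme by serine hydrolase FP-Rh probe lowers polarization; 0% = enzyme with DMSO and 100% = wells lacking LYPLA2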
# LYPLA2 ABPP: blocks human acyl-protein thioesterase 2 in gel ABPP; shares compounds with LYPLA2 counter; rhLYPLA2 in mouse brain proteome, gel ABPP FP-Rh; inhibition, % at 20 µM; 150 tested, 30% active;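 active means inhibition of LYPLA2 enzyme probe labeling above about 50%, limit read from the data; inactive means inhibition below that limit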;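 further: loss of FP-Rh probe labeling of the LYPLA2 gel band measured as band density; 0% = DMSO only control band and 100% = blank gel background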
# PREPL confirm: confirmation of human PREPL enzyme inhibitors; inhibition, % at 5.96 µM; shares compounds with PREPL inhibitor; recombinant PREPL, fluorescence polarization activity probe; 2,000 tested, 67% active;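 further: 0% = protein with DMSO and 100% = wells lacking protein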
# Active calls of the source: *; · = no result given. Unless noted, no stated cut-off is given here; in the data, active means inhibition above about 43%; inactive means the rest.
SMILES,procasp7 counter,LYPLA1 counter,procasp3 activ,PREPL inhibitor,LYPLA2 counter,LYPLA2 confirm,others
COCCCNc1c2c3c(cccc3[nH]c1=O)C(=O)c1ccccc1-2,-11.4,105.4*,-3.8,112.0*,126.1*,96.9*,LYPLA1 confirm=100.8*;PREPL confirm=112.6*
Cc1cc(C(=O)N2CCCC(N3CCN(c4cccc(C(F)(F)F)c4)CC3)C2)c(C)o1 (stereo not drawn),7.2,4.2,-1.1,10.7,31.3*,41.5*,
COc1ccc2noc3c2c1C(=O)c1ccccc1-3,-1.8,25.4*,-0.2,49.6*,28.6*,23.2,LYPLA1 confirm=21.0*;PREPL confirm=34.5
N#C/C(=C\c1ccccc1O)C(=O)Nc1ccccn1,11.3,1.4,4.3,9.1,10.5,·,
Cc1c(NC(=S)NC(=O)c2ccc(COc3ccccc3)cc2)cccc1C(=O)O,-2.7,6.6,4.8,12.8,30.2*,25.2,
CCOc1cc(C=C(C#N)C#N)ccc1Oc1ccc([N+](=O)[O-])cn1,5.2,-3.9,7.8,-12.6,7.1,·,
CCCCCCCCCC(=O)Nn1cnc2ccccc2c1=O,-4.2,1.7,1.5,-0.7,70.9*,75.0*,LYPLA2 ABPP=52.0*
S=C(NCCCN1CCOCC1)Nc1ccc(Cl)cc1,6.1,1.2,-3.9,9.1,26.5*,-4.5,
COCCNC(=O)c1sc2ncn(CC(=O)Nc3ccc(C)c(Cl)c3)c(=O)c2c1C,-7.7,2.4,-3.7,-1.3,50.0*,47.4*,
CSCCCc1cn([C@@H](CO)C(=O)NCCCCCCCCCCC(=O)N2CCNCC2)nn1,2.2,4.9,5.3,8.1,2.0,·,
CC(C)c1ccc(NC(=O)c2ccc3c(c2)C(=O)N(Cc2cccnc2)C3=O)cc1,4.8,-0.5,-2.6,9.0,51.0*,53.2*,LYPLA2 ABPP=26.0
Cc1cc2c(NC(=O)Nc3ccc(F)cc3)cccc2nn1,-15.4,-8.7,-9.9,17.3,44.1*,54.0*,LYPLA2 ABPP=43.0
O=[N+]([O-])c1ccc(Sc2ccccc2Cl)nc1,-3.4,3.6,-14.2,14.8,45.2*,47.8*,
Cc1ncoc1C(=O)N1CCCC(N2CCN(c3cccc(C(F)(F)F)c3)CC2)C1 (stereo not drawn),3.9,4.5,9.9,8.2,62.9*,69.3*,LYPLA2 ABPP=46.0
Cc1ccc(CN2CCC(n3nccc3NC(=O)C3CCOC3)CC2)cc1C (stereo not drawn),7.7,-3.3,1.8,5.8,-2.4,·,
O=C(Nc1ccc(N2CCN(C(=O)c3ccccc3)CC2)cc1)c1ccc2c(c1)OCCO2,-4.4,-4.3,0.6,18.7,-0.9,·,
O=C(Nc1ccc(Cl)c(S(=O)(=O)N2CCCCC2)c1)c1ccco1,3.7,-7.0,-3.9,4.1,0.2,·,
CC(C)N1CCc2c(sc(NC(=O)c3ccc(C(=O)c4ccccc4)cc3)c2C(N)=O)C1,-0.3,-4.9,-7.4,27.6,26.0*,31.4*,
O=C(Nc1ccc(N2CCN(C(=O)c3ccc(Cl)cc3)CC2)cc1)c1ccc2c(c1)OCCO2,2.3,4.3,-1.8,36.4,58.2*,63.4*,LYPLA2 ABPP=24.0
CCCCOc1cccc(C(=O)NC(=S)Nc2ccc(Cl)c(C(=O)O)c2)c1,-12.7,2.1,-5.0,-8.1,7.5,·,
O=c1[nH]n2c(=O)c3c([nH]c2c1N=Nc1cccc(C(F)(F)F)c1)CCCC3,-14.8,16.3*,-1.9,54.6*,0.8,·,LYPLA1 confirm=15.0*;PREPL confirm=61.5*
O=C(CC1OC(=O)c2ccccc21)Nc1cc(Cl)ccc1N1CCCC1 (stereo not drawn),-4.0,1.2,0.2,8.6,6.3,·,
CCOC(=O)N1CCN(C(c2ccc(C(C)C)cc2)c2sc3nc(C)nn3c2O)CC1 (stereo not drawn),-12.2,-0.7,-4.3,-13.1,68.6*,67.4*,
COc1cc(C(=O)NCCCc2ccccc2)cc(OC)c1OC,-6.6,0.7,-0.3,9.5,1.3,·,
CCN1CCN(CCCNC(=O)C2CCCN(c3nc4c(C)cc(C)cc4s3)C2)CC1 (stereo not drawn),3.2,-0.2,5.2,29.9,3.7,·,
SMILES,procasp7 counter,LYPLA1 counter,procasp3 activ,PREPL inhibitor,LYPLA2 counter,LYPLA2 confirm,others
O=C(NCc1ccc2c(c1)OCO2)c1cc(COc2c(F)cccc2F)on1,5.9,1.0,0.2,6.3,-1.3,·,
CC(=O)Nc1ccc(NC(=O)c2c(C)nn(Cc3ccccc3Cl)c2C)cc1,9.9,0.8,0.7,12.5,2.6,·,
COc1cc(/C=N/NC(=O)Cc2ccccc2)ccc1Oc1ccc([N+](=O)[O-])cc1[N+](=O)[O-],-7.6,-3.9,1.6,19.6,40.3*,31.4*,
COc1ccc(C=O)cc1CN1CCCN(Cc2ccccc2F)S1(=O)=O,3.9,-2.0,5.3,-18.8,-2.4,·,
O=C(NC(=S)Nc1ccc(Cl)c(C(=O)O)c1)c1ccc(OCc2ccccc2)cc1,-0.7,7.9,-3.9,11.7,36.5*,33.4*,
COc1ccc(Cl)cc1C(=O)Nc1cccc(-c2ccc3nncn3n2)c1,7.4,7.1,-7.9,5.3,27.0*,29.9*,
CC1CCC2(CC1)NC(=O)N(CC(=O)Nc1cccc(C#N)c1)C2=O (stereo not drawn),-7.7,2.4,1.3,2.6,-2.2,·,
CCCCCC1CC(CC(=O)Nc2ccc([N+](=O)[O-])cc2)C(=O)O1 (stereo not drawn),7.3,0.9,7.2,-15.3,35.9*,31.5*,
COc1ccc(N2CCN(C(=O)c3cc4c(s3)-c3ccccc3S(=O)(=O)C4)CC2)cc1,4.8,1.1,-2.5,37.0,89.1*,97.1*,LYPLA2 ABPP=100.0*
Cc1ccc(NC(=O)c2ccc(CNc3c(N4CCOCC4)c(=O)c3=O)cc2)cc1,6.8,-2.8,-5.0,4.0,1.6,·,
COc1cc(C(=O)NCC(=O)NC(C)CCc2ccccc2)cc(OC)c1OC (stereo not drawn),-3.1,3.3,2.7,9.9,27.4*,-1.9,
COc1ccc(C(=O)/C=C2\Sc3ccccc3N2C)cc1,-30.7,1.9,-24.8,35.6,-4.9,·,
O=C(c1ccc(CNc2c(N3CCOCC3)c(=O)c2=O)cc1)N1CC=C(c2ccccc2)CC1,-2.0,6.3,3.5,40.5,44.2*,40.6*,
